Experimental data from ChEMBL document CHEMBL4513216, “Probing the Open Global Health Chemical Diversity Library for Multistage-Active Starting Points for Next-Generation Antimalarials” (ACS Infect Dis, 2020).

Assay: Toxicity liver stage against HepG2, at 10uM
Format: cell-based
Parameters: test concentration 10 uM, cell line HepG2-A16-CD81EGFP
Conditions: human, HepG2-A16-CD81EGFP cells; read-out: INHIBITION
Procedure, shortened: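 Uninfected HepG2-A16-CD81EGFP cells, 3 × 10^3 per well, 1536-well, plated on prespotted compound at 10 μM final, parasite-free screening media added to match infected plates; puromycin 10 μM positive, DMSO 0.5% negative; run in parallel with 48 h PbLuc assay at 37 °C, 5% CO2; viability by CellTiter-Glo luminescence, normalized to controls.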

CSCC[C@H](NC(=O)CCn1ccc2c(Br)cccc21)C(=O)O
cytotoxicity at 10 µM: 0.633%

CC(C)CCNC(=O)CNC(=O)N1CCc2c([nH]c3ccc(Cl)cc23)C1
cytotoxicity at 10 µM: 6.73%

C[C@@H](O)CNC(=O)CCc1nc2cccnc2[nH]1
cytotoxicity at 10 µM: -6.9%

CN(C)CC(=O)N1CC2(CCN(Cc3ccccc3)C2)C1
cytotoxicity at 10 µM: 5.62%

CS(=O)(=O)N1CCCc2sc(C(=O)NC3CC3)nc21
cytotoxicity at 10 µM: -143%

COCCC1COC2(CCN(C(=O)C3CCCCC3)CC2)C1 (stereo not drawn)
cytotoxicity at 10 µM: 7.4%

O=S(=O)(C1CC1)N1CCO[C@H]2[C@H](OCC3CC3)CC[C@@H]21
cytotoxicity at 10 µM: 5.61%

CCOCC1CN(C(=O)c2ccnnc2)Cc2cnn(C)c21 (stereo not drawn)
cytotoxicity at 10 µM: 7.07%

CCOCC1CN(C(=O)c2cccnc2)Cc2cnn(C)c21 (stereo not drawn)
cytotoxicity at 10 µM: -1.28%

CNC(=O)N1CC[C@@H]2CN(Cc3cccc(Cl)c3)S(=O)(=O)[C@@H]2CC1
cytotoxicity at 10 µM: 0.748%

CC(=O)N1CCN(C(=O)NC(C)C)CC2(CNC(=O)C2)C1 (stereo not drawn)
cytotoxicity at 10 µM: -1.63%

CNC(=O)CS(=O)(=O)C1CCN(S(=O)(=O)c2c(F)cccc2F)CC1
cytotoxicity at 10 µM: -22%

COCCN1C(=O)CC(N2CCN(c3ccc(F)cc3)CC2)C1=O (stereo not drawn)
cytotoxicity at 10 µM: -9.26%

CC1CCCCN1C(=O)COCc1nc(-c2ccncc2)no1 (stereo not drawn)
cytotoxicity at 10 µM: 1.79%

CN(C1CCCN(c2ccccn2)C1)S(C)(=O)=O (stereo not drawn)
cytotoxicity at 10 µM: 1.07%

O=C(NCCNC1CCCCC1)c1cccs1
cytotoxicity at 10 µM: -12.7%

CCS(=O)(=O)N1C[C@H]2CC[C@](O)(c3ccc(C)cc3)[C@H]2C1
cytotoxicity at 10 µM: -23.2%

CN(C(=O)c1ccon1)[C@@H]1CCC[C@@H](Oc2ccccc2)[C@@H]1O
cytotoxicity at 10 µM: -17.5%

C[C@@H]1C[C@H](C(F)(F)F)n2nc(C3CCN(S(=O)(=O)N(C)C)CC3)cc2N1
cytotoxicity at 10 µM: -17.9%

Cc1cc(CCC(N)=O)cc(C2CCCN2Cc2ccnn2C)n1 (stereo not drawn)
cytotoxicity at 10 µM: -19.8%

CN(Cc1ccccn1)C(=O)Nc1cc(C(F)(F)F)c[nH]c1=O
cytotoxicity at 10 µM: 8.36%

CCC(NC(=O)NC1CCN(S(C)(=O)=O)CC1)c1cccs1 (stereo not drawn)
cytotoxicity at 10 µM: -11.6%

CC(NS(=O)(=O)N(C)C(C)C)C(=O)N(C)C (stereo not drawn)
cytotoxicity at 10 µM: 7.95%

CCN(Cc1cccnc1)C1CCN(c2ccccc2)C1=O (stereo not drawn)
cytotoxicity at 10 µM: -0.483%

Cc1n[nH]c(C)c1CNCC(O)c1ccc(F)c(F)c1 (stereo not drawn)
cytotoxicity at 10 µM: 4.32%

O=C(Cc1ccc(Br)s1)NCC(=O)Nc1cn[nH]c1
cytotoxicity at 10 µM: 2.06%

O=C(CN1CCN(c2ncnc3cccc(F)c23)CC1)N1CCCC1
cytotoxicity at 10 µM: 3.65%

CC1(NC(=O)CNC(=O)C(C)(C)C)CCc2ccccc2C1 (stereo not drawn)
cytotoxicity at 10 µM: -3.67%

Cc1n[nH]c(C)c1CCC(=O)NC1CCCN(c2ccccc2F)C1 (stereo not drawn)
cytotoxicity at 10 µM: -13.7%

CC(C)CN1CC(C(=O)NCCc2ccc(OC(F)F)cc2)CC1=O (stereo not drawn)
cytotoxicity at 10 µM: 5.04%

CC1CN(C(=O)NCc2cnn(-c3ccc(F)cc3F)c2)CCO1 (stereo not drawn)
cytotoxicity at 10 µM: 2.18%

Cc1n[nH]c(C)c1NC(=O)CN1CCc2c(nc(C(C)C)n2C)C1
cytotoxicity at 10 µM: -5.68%

COc1ccc(C(=O)NS(=O)(=O)c2cncc(Br)c2)cc1
cytotoxicity at 10 µM: -1.91%

Cc1cc(CNC(=O)NC(C)c2ccccc2)no1 (stereo not drawn)
cytotoxicity at 10 µM: 10.4%

COCCNC(=O)NC(C)COc1ccc(F)cc1F (stereo not drawn)
cytotoxicity at 10 µM: 4.14%

CC(C)(C)Cc1noc2ncc(C(=O)N3CCCSCC3)cc12
cytotoxicity at 10 µM: -20.5%

C[S+]([O-])CCNCc1ccc(OCc2cscn2)cc1 (stereo not drawn)
cytotoxicity at 10 µM: -138%

Cc1ccc(-n2ccnc2)c(C(=O)NCCOCC2CCCO2)c1 (stereo not drawn)
cytotoxicity at 10 µM: -139%

COc1ccc(C)cc1-c1csc(Cn2ccc(=O)[nH]c2=O)n1
cytotoxicity at 10 µM: 4.16%

CC(NC(=O)CCc1cccc(OC2CCCC2)c1)c1nncn1C (stereo not drawn)
cytotoxicity at 10 µM: 7.2%

Cc1ccc(S(=O)(=O)CCC(=O)NCc2nnc3n2CCC3)cc1
cytotoxicity at 10 µM: 3.55%

Cc1ncccc1C(=O)Nc1cccc(OCC(F)F)n1
cytotoxicity at 10 µM: -7.79%

O=C(CCc1nc(C2CC2)no1)c1ccc(F)c(F)c1
cytotoxicity at 10 µM: 0.923%

CCN(CC1CCOC1)C(=O)c1ccn(-c2ccc(OC)cc2)n1 (stereo not drawn)
cytotoxicity at 10 µM: -4.19%

CCn1c(CN(C)Cc2cnc(C)s2)nc2cc(F)ccc21
cytotoxicity at 10 µM: -31.9%

CC(C)N(CC(N)=O)Cc1cccc(C(F)(F)F)c1
cytotoxicity at 10 µM: 0.292%

O=C(CCc1ccco1)Nc1cccc(S(=O)(=O)C(F)F)c1
cytotoxicity at 10 µM: -42.5%

CCCS(=O)(=O)NCCc1ncc(C)s1
cytotoxicity at 10 µM: -9.31%

CC(NC(=O)C1=NN(C)C(=O)CC1)c1ccc(F)cc1F (stereo not drawn)
cytotoxicity at 10 µM: -4.4%

O=C(NCc1n[nH]c2c1CCCCC2)c1cnn2c1CCCC2
cytotoxicity at 10 µM: 13.6%

NC(=O)[C@H]1CCCN1C(=O)c1csc(-c2ccc(C(F)(F)F)cc2)n1
cytotoxicity at 10 µM: -0.187%

CCc1ccc(CN(Cc2ccccc2)CC(C)CO)nc1 (stereo not drawn)
cytotoxicity at 10 µM: 9.11%

CN1CCN2CCN(C(=O)c3cnn4cc(CCO)cnc34)CC2C1 (stereo not drawn)
cytotoxicity at 10 µM: 7.04%

Cc1ccc(CN2CCNC(C(=O)NC3CC3)C2)cc1C (stereo not drawn)
cytotoxicity at 10 µM: -3.41%

COCC1(C(=O)N2CCC(c3nccn3CC3CC3)CC2)CCC1
cytotoxicity at 10 µM: 4.5%

CC(C)NC(=O)[C@@H]1C[C@@H](N)CN1C(=O)CCSCc1ccccc1
cytotoxicity at 10 µM: 0.719%

Nc1nccc(N2C[C@@H](CN3CCCCC3)[C@@H](CO)C2)n1
cytotoxicity at 10 µM: -2.16%

Cc1cc(NCc2cc3n(n2)CCCN(C(=O)C2CCC2)C3)ncn1
cytotoxicity at 10 µM: -136%

COCCn1c(CN2CCCCO2)cnc1S(=O)(=O)CC1CCCCC1
cytotoxicity at 10 µM: -6.58%

CN1C[C@@H](n2cnc(-c3ccccc3)c2-c2ncc[nH]2)C[C@H]1C(=O)O
cytotoxicity at 10 µM: -4.75%

Cn1c(CN2CCCCC2)nnc1C1CCCN(c2ccncc2F)C1 (stereo not drawn)
cytotoxicity at 10 µM: -0.37%

O=C(c1ccc[nH]1)N1CCC(c2nccn2Cc2ccncc2)CC1
cytotoxicity at 10 µM: -16.8%

CCNC(=O)[C@@H]1C[C@@H](NC(=O)c2cccnc2O)CN1Cc1ccsc1
cytotoxicity at 10 µM: -5.39%

Cc1cc(C)n(CC2CN(CC(=O)NC3(C#N)CCCC3)CCO2)n1 (stereo not drawn)
cytotoxicity at 10 µM: -2.49%

COc1c(C)cnc(CN2CCC(N(C)C(=O)C3CC3)CC2)c1C
cytotoxicity at 10 µM: -2.74%

Cc1nn(C)c(C)c1C1COCCN1C(=O)c1cc(F)ccc1F (stereo not drawn)
cytotoxicity at 10 µM: 3.38%

O=C(O)c1c[nH]c2cc(NS(=O)(=O)c3ccc(Cl)cc3F)ccc12
cytotoxicity at 10 µM: -1.2%

O=C(NCCNc1ncccn1)C1CCN(C(=O)c2ccoc2)CC1
cytotoxicity at 10 µM: -12.6%

CC(c1nc(C2CC2)no1)N1CCN(CCCN2CCCC2=O)CC1 (stereo not drawn)
cytotoxicity at 10 µM: -13.4%

Cc1n[nH]c(C)c1C1COCCN1C(=O)c1n[nH]c2ccccc12 (stereo not drawn)
cytotoxicity at 10 µM: -3.63%

Cc1nc(C2CCCN(C(=O)c3ccc(Cl)cn3)C2)no1 (stereo not drawn)
cytotoxicity at 10 µM: -10.4%

CCc1nc(CN2CCN(C(=O)N3CCCCC3)CC2)cs1
cytotoxicity at 10 µM: -16%

Cc1csc(C2CCCN(C(=O)c3c(C)nn4cccnc34)C2)n1 (stereo not drawn)
cytotoxicity at 10 µM: -10.4%

CN(C)C(=O)CN1CCN(C(=O)c2cnn(-c3ccccc3Cl)c2)CC1
cytotoxicity at 10 µM: -3.67%

CC(Cn1cccn1)NCc1csc(COc2ccccc2)n1 (stereo not drawn)
cytotoxicity at 10 µM: -8.51%

COc1ccc(Cl)cc1C(=O)N1CCCC(c2cc(C)[nH]n2)C1 (stereo not drawn)
cytotoxicity at 10 µM: -10.1%

CNC(=O)c1ccc(CNC(=O)NCCN(C)C2CCCC2)cc1
cytotoxicity at 10 µM: -7.66%

CCOc1ncccc1NC(=O)NC1CCCN(S(C)(=O)=O)C1 (stereo not drawn)
cytotoxicity at 10 µM: -3.62%

COc1ccc(CC(=O)N2CCCCC2Cn2cc(C)cn2)cc1F (stereo not drawn)
cytotoxicity at 10 µM: -14.1%

COc1c(C2CCCN2C(=O)c2ccc3[nH]cnc3c2)c(C)nn1C (stereo not drawn)
cytotoxicity at 10 µM: -8.04%

Cc1oc(-c2ccco2)nc1CC(=O)N1CCN(CC(C)O)CC1 (stereo not drawn)
cytotoxicity at 10 µM: -11.4%

Cc1nc(CN2CCCC(N(C)Cc3cnc(C)s3)C2)no1 (stereo not drawn)
cytotoxicity at 10 µM: 2.76%

O=C(Cc1cccc(F)c1)NCCNCc1cccc(O)c1
cytotoxicity at 10 µM: -9.5%

O=C(NCCc1ccccn1)C1=NN(c2ccccc2)C(=O)CN1
cytotoxicity at 10 µM: -1.96%

CCn1cnnc1C1CCN(C(=O)c2ccc(Cl)s2)CC1
cytotoxicity at 10 µM: -12.2%

O=C(c1n[nH]c2ccccc12)N1CCCC1c1noc(C2CC2)n1 (stereo not drawn)
cytotoxicity at 10 µM: -10.8%

CC(=O)NC1CCCN(C(=O)c2ccc(Br)cc2O)C1 (stereo not drawn)
cytotoxicity at 10 µM: -10.4%

CCOc1ccccc1-c1noc(CN2CC(n3cccn3)C2)n1
cytotoxicity at 10 µM: -2.79%

CC(=O)NCC(=O)N1CCc2c(CNc3ncccn3)cncc2C1
cytotoxicity at 10 µM: 1.59%

O=C1[C@H]2CN(C3CCOCC3)C[C@H]2CN1Cc1ccncc1
cytotoxicity at 10 µM: -124%

Cc1cc(CN2C[C@@H]3COC[C@]3(CNC(=O)c3ccsc3)C2)no1
cytotoxicity at 10 µM: 1.41%

O=C(NCC1CC1)[C@H]1C[C@@H]2[C@@H](C1)OCCN2Cc1cccnc1
cytotoxicity at 10 µM: 4.09%

CCN1C(=O)C2(CCN(CCN(C)C)CC2)c2ccccc21
cytotoxicity at 10 µM: -112%

CN(C)CCOCC1CN(Cc2ccccn2)Cc2nnn(C)c21 (stereo not drawn)
cytotoxicity at 10 µM: 5.5%

O=C(c1ncccn1)N1CCC[C@]2(C[C@@H](Oc3ncccc3F)CO2)C1
cytotoxicity at 10 µM: -4.28%

c1ccc(CN2CC[C@@H]3[C@@H](CO[C@@H]3CNc3ncccn3)C2)nc1
cytotoxicity at 10 µM: -4.09%

O=C(NCC1CC1)C1CN(Cc2ccncc2)Cc2ccnn2C1 (stereo not drawn)
cytotoxicity at 10 µM: -0.902%

CCc1ccc(CN2CCCn3c(nc(Cn4ccnc4)cc3=O)C2)o1
cytotoxicity at 10 µM: 4.29%

CN1CCC2(CCCN(c3nccc(C(F)(F)F)n3)C2)CC1
cytotoxicity at 10 µM: 4.14%

CCn1ncc2c1C(COC)CN(Cc1ccc(F)cc1)C2 (stereo not drawn)
cytotoxicity at 10 µM: 12.4%

O=C(N1CCOCC1)N1CCc2ncnc(NC3CCC3)c2CC1
cytotoxicity at 10 µM: -1.92%

CC(=O)N1CC(=O)N(c2ccsc2)CC12CCN(Cc1ccccn1)C2 (stereo not drawn)
cytotoxicity at 10 µM: 13%

O=C(c1ccsc1)N1CCO[C@@H]2CN(Cc3cccs3)C[C@@H]2C1
cytotoxicity at 10 µM: -133%

Cc1csc(CN2C[C@@H]3COC[C@]3(COCC(=O)N(C)C)C2)n1
cytotoxicity at 10 µM: 0.851%

Cc1ccc(O[C@@H]2C[C@H]3CN(C(=O)c4cccnc4)CCN3C2)cc1
cytotoxicity at 10 µM: 1.06%

COc1ncccc1CN1C[C@@H]2COC[C@]2(COc2cccnc2)C1
cytotoxicity at 10 µM: -0.182%

Cc1cccc(C(=O)N2C[C@@H]3C(CC(=O)N4CCCC4)[C@@H]3C2)n1 (stereo partly drawn)
cytotoxicity at 10 µM: 1.82%

COc1ccc(C2c3c(n[nH]c3C)N=C3COC(=O)C32)cc1OC (stereo not drawn)
cytotoxicity at 10 µM: 7.98%
